This experiment in a line: inhibitors of GR-EGFP nuclear translocation, primary screen, dynein cargo transport inhibitor project, imaging, high-content, 3617.4 mouse cells (AID 1381). To be noted: stimulated with dexamethasone, 1 µM. An outline of the steps: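 Buffer or medium: tetracycline-free induction medium containing charcoal-stripped FBS / Reagent: dexamethasone agonist, 1.0 µM final, for 30 min / Technique: automated 10x imaging of fixed Hoechst-stained cells / Times: induction 48 h, compound 1 h, agonist 30 min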

Setting [1] is: measured here: cell count per field, at 20 µM.
The mark [2] stands for this setting: measured here: cytoplasmic GR-EGFP intensity, at 20 µM, stronger effect = higher value.
[3] abbreviates: measured here: nuclear GR-EGFP intensity, at 20 µM, stronger effect = lower value.
[4] abbreviates: measured here: cell count per field, at 50 µM.
The mark [5] stands for this setting: measured here: cytoplasmic GR-EGFP intensity, at 50 µM, stronger effect = higher value.
[6] abbreviates: measured here: nuclear GR-EGFP intensity, at 50 µM, stronger effect = lower value.

Among all 220,000 compounds or so, about 1,000 (0.45%) were called active. This is one part of a sample in which actives are shown more often than they occur.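 Rule for the calls: active = plate z-score of nuclear minus cytoplasmic receptor signal below a set negative limit, without overly bright fluorescence or cell loss (cut at about -3.5 in these data, passing the limit was not always enough); inactive = the rest, inconclusive results apart.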

Take `O=C1c2ccccc2NC(c2ccccn2)N1NS(=O)(=O)c1ccccc1` (configuration not stated): the z-score reads like this: (at 20 µM, stronger effect = lower value) -1.12 (inactive); under setting [1], 1.24; under setting [2], -0.348; under setting [3], -0.844.

As to `CCc1c(SCCC(=O)O)nc2ccccc2c1C`, the z-score runs as follows: (at 20 µM, stronger effect = lower value) -0.704 (inactive); under setting [1], 0.903; under setting [2], -0.252; under setting [3], -0.0559.

On to `CCN(Cc1nc2ccccc2c(=O)[nH]1)Cc1cc(=O)oc2cc(C)c(C)cc12`, for which the z-score (at 50 µM, stronger effect = lower value) was 0.712 (inactive); the z-score under setting [4] turned out to be 0.798; the z-score under setting [5] was -0.276; the z-score under setting [6] was -0.426.

Regarding `Nn1cnnc1N/N=C/c1cc([N+](=O)[O-])c(Cl)cc1Cl`, the z-score is, setting by setting: (at 20 µM, stronger effect = lower value) 0.859 (inactive); under setting [1], -0.348; under setting [2], 0.536; under setting [3], 0.371.

For `O=Cc1cn(Cc2ccccc2)nc1-c1cccnc1`, the z-score is -0.988 (inactive) (at 20 µM, stronger effect = lower value); 0.721 under setting [1]; -0.215 under setting [2]; -0.566 under setting [3].

On to `Cc1ccc(Cl)cc1N1CCN(C(=O)c2cccc3c(=O)c(C)c(-c4ccccc4)oc23)CC1`, for which the z-score was -0.56 (inactive) (at 20 µM, stronger effect = lower value); 0.953 under setting [1]; -0.179 under setting [2]; -0.287 under setting [3].

Consider `Cc1cc(NC(=O)Nc2ccc(Cl)cc2)n(-c2ccccc2)n1`, for which the z-score is, setting by setting: (at 20 µM, stronger effect = lower value) -0.438 (inactive); under setting [1], -0.392; under setting [2], -0.229; under setting [3], 0.639.

Regarding `CSC1=N/C(=C\c2ccc3c(c2)OCO3)C(=O)S1`, the z-score reads like this: (at 50 µM, stronger effect = lower value) -0.0628 (inactive); under setting [4], -0.123; under setting [5], -0.227; under setting [6], -0.89.

Regarding `Brc1ccc2c(c1)[C@H]1OCC[C@H]1[C@@H](c1cccs1)N2`, the z-score runs as follows: (at 20 µM, stronger effect = lower value) 1.51 (inactive); under setting [1], -1.61; under setting [2], -0.149; under setting [3], 1.53.

Take `Cc1cc(C)c2c3c(sc2n1)C(c1ccccc1)C(C#N)=C(N)O3` (configuration not stated): the z-score reads like this: (at 50 µM, stronger effect = lower value) -4.27 (active); under setting [4], 2.33; under setting [5], 1.49; under setting [6], -2.28.

For the compound `CCOc1ccc(Br)cc1S(=O)(=O)Nc1cccc(S(=O)(=O)N(CC)CC)c1`, the z-score was -0.331 (inactive) (at 20 µM, stronger effect = lower value); 0.488 under setting [1]; -0.167 under setting [2]; -0.464 under setting [3].

On to `CC(C)CNc1ncnc2c1cnn2Cc1ccc(Cl)cc1`, for which the z-score is, setting by setting: (at 20 µM, stronger effect = lower value) -0.416 (inactive); under setting [1], 0.999; under setting [2], -0.294; under setting [3], -0.416.

In the case of `O=S1(=O)CCC(NC(=S)SCc2ccccc2Br)C1` (configuration not stated), the z-score runs as follows: (at 20 µM, stronger effect = lower value) -3.97 (active); under setting [1], -0.868; under setting [2], 1.57; under setting [3], -1.78.

Turning to `N#Cc1cccc(NC(=O)COC(=O)c2ccccc2C(=O)c2ccc(Cl)c([N+](=O)[O-])c2)c1`, the z-score by setting is: (at 20 µM, stronger effect = lower value) -0.407 (inactive); under setting [1], 0.615; under setting [2], -0.326; under setting [3], -0.496.

As for `COc1ccc(-c2cc(C(F)(F)F)nc(SCC(=O)Nc3ccc4c(c3)OCO4)n2)cc1OC`, the z-score is, setting by setting: (at 20 µM, stronger effect = lower value) -0.345 (inactive); under setting [1], 0.664; under setting [2], -0.302; under setting [3], -0.551.

For the compound `COc1ccc(C(=O)NCC(=O)N/N=C/c2ccc([N+](=O)[O-])o2)cc1OC`, the z-score by setting is: (at 20 µM, stronger effect = lower value) -4.33 (active); under setting [1], 0.928; under setting [2], 0.52; under setting [3], -1.68.

Regarding `O=C1C=C(c2ccc(Cl)cc2)C(=O)N1Nc1ccccc1`, the z-score was -4.4 (active) (at 20 µM, stronger effect = lower value); -0.124 under setting [1]; 2.35 under setting [2]; -1.87 under setting [3].

As to `Cc1[nH]c2ccccc2c1C(=O)COC(=O)c1c(-c2ccccc2)noc1C`, the z-score runs as follows: (at 20 µM, stronger effect = lower value) -0.58 (inactive); under setting [1], 0.403; under setting [2], -0.281; under setting [3], -0.747.

As for `COc1ccc(C(=O)NCC(=O)N/N=C/c2ccc([N+](=O)[O-])s2)cc1OC`, the z-score was -0.653 (inactive) (at 20 µM, stronger effect = lower value); 0.617 under setting [1]; -0.211 under setting [2]; -0.24 under setting [3].

As to `COC(=O)[C@@H]1CC[C@H](C)[C@@H](c2ccc(C)cc2)N1C(=O)c1ccc(/C=N/O[C@H](C)c2cn([C@@H]3COC[C@H]3O)nn2)cc1`, the z-score (at 20 µM, stronger effect = lower value) is 0.697 (inactive); the z-score under setting [1] was 0.326; the z-score under setting [2] was -0.241; the z-score under setting [3] came to 0.639.

In the case of `O=C(NCc1ccccc1)c1ccc(CNc2c(N3CCCC3)c(=O)c2=O)cc1`, the z-score reads like this: (at 20 µM, stronger effect = lower value) 1.94 (inactive); under setting [1], -1.79; under setting [2], -0.175; under setting [3], 1.39.

On to `CC1CCN(C(=O)c2ccc(S(=O)(=O)Cc3cc(F)ccc3F)c([N+](=O)[O-])c2)CC1`, for which the z-score reads like this: (at 20 µM, stronger effect = lower value) -3.71 (active); under setting [1], -1.15; under setting [2], 0.395; under setting [3], -2.24.

On to `Cc1ccc(S(=O)(=O)N(C)c2ccc(OCC(=O)NC3=NCCS3)cc2)cc1`, for which the z-score is, setting by setting: (at 20 µM, stronger effect = lower value) 0.77 (inactive); under setting [1], -1.53; under setting [2], 0.171; under setting [3], 1.46.

Consider `COc1ccc(-c2csc3nc(-c4ccccc4F)oc(=O)c23)cc1OC`, for which the z-score (at 20 µM, stronger effect = lower value) is -3.75 (active); the z-score under setting [1] is -0.574; the z-score under setting [2] was determined as 0.603; the z-score under setting [3] is -1.45.

Turning to `CC(=O)NC1(c2ccc(F)cc2)CCN(C(=O)c2c(F)cccc2F)CC1`, the z-score (at 20 µM, stronger effect = lower value) was -0.575 (inactive); the z-score under setting [1] came out at 1.07; the z-score under setting [2] was -0.235; the z-score under setting [3] was -0.241.

In the case of `COc1cc2c(cc1OC)C(Nc1ccc(S(N)(=O)=O)cc1)=NC(C)(C)C2`, the z-score runs as follows: (at 20 µM, stronger effect = lower value) 0.371 (inactive); under setting [1], 0.476; under setting [2], -0.265; under setting [3], 0.242.

Regarding `Cn1c2ccccc2c(=O)c2c(=O)n(Cc3ccco3)c(COc3ccccc3)nc21`, the z-score runs as follows: (at 20 µM, stronger effect = lower value) 0.301 (inactive); under setting [1], -0.271; under setting [2], -0.198; under setting [3], 0.291.

As to `O=C(CSc1nnc(-c2cccnc2)n1Cc1ccco1)c1ccc(Cl)cc1`, the z-score (at 20 µM, stronger effect = lower value) was -0.358 (inactive); the z-score under setting [1] is -0.0648; the z-score under setting [2] is -0.209; the z-score under setting [3] was -0.055.

For the compound `Nc1nnn(CC(=O)N/N=C/c2ccc(O)cc2)n1`, the z-score is -0.272 (inactive) (at 20 µM, stronger effect = lower value); 0.973 under setting [1]; -0.243 under setting [2]; 0.283 under setting [3].

Consider `COc1cc2c(cc1OC)C(C(C)C)=NC(C)(C)C2`, for which the z-score by setting is: (at 50 µM, stronger effect = lower value) 1.53 (inactive); under setting [4], -0.94; under setting [5], -0.084; under setting [6], 1.55.

Turning to `C[C@@H]1C[C@@H]2O[C@H]2/C=C\C=C\C(=O)Cc2c(Cl)c(O)cc(O)c2C(=O)O1`, the z-score by setting is: (at 20 µM, stronger effect = lower value) -3.8 (active); under setting [1], 0.512; under setting [2], 1.82; under setting [3], -1.89.

In the case of `CCCC1NC(=S)NC(C)=C1C(C)=O` (configuration not stated), the z-score runs as follows: (at 20 µM, stronger effect = lower value) 0.661 (inactive); under setting [1], 0.486; under setting [2], -0.194; under setting [3], 0.234.

With `O=C1c2cccc3cc(Br)cc(c23)C(=O)N1Nc1ccccc1`, the z-score reads like this: (at 20 µM, stronger effect = lower value) 0.228 (inactive); under setting [1], 0.252; under setting [2], -0.199; under setting [3], 0.671.

Turning to `Cc1ccc(S(=O)(=O)NC(=O)N2CCCN(Cc3ccc(F)cc3)CC2)cc1`, the z-score (at 20 µM, stronger effect = lower value) is -0.425 (inactive); the z-score under setting [1] turned out to be 0.12; the z-score under setting [2] was -0.231; the z-score under setting [3] stood at -0.245.

`CS(=O)(=O)c1ccc(Cl)c(NC(=O)Nc2ccccc2)c1`: the z-score reads like this: (at 20 µM, stronger effect = lower value) 1.27 (inactive); under setting [1], -0.472; under setting [2], -0.245; under setting [3], 0.728.

For `O=C(NNC(=O)c1ccccc1[N+](=O)[O-])Nc1ccccc1C(F)(F)F`, the z-score is -1.96 (inactive) (at 20 µM, stronger effect = lower value); 0.934 under setting [1]; -0.0968 under setting [2]; -0.966 under setting [3].

For the compound `Cc1ccc(CNC(=O)Cn2c(=O)c3sccc3n(Cc3cccc([N+](=O)[O-])c3)c2=O)cc1`, the z-score was -0.763 (inactive) (at 20 µM, stronger effect = lower value); 0.845 under setting [1]; -0.184 under setting [2]; -0.435 under setting [3].

With `O=c1[nH]c2ccccc2n2c(-c3ccccc3)nnc12`, the z-score by setting is: (at 50 µM, stronger effect = lower value) -4.53 (active); under setting [4], 0.378; under setting [5], 0.89; under setting [6], -2.64.

With `Cc1ccc(NC(=O)CN(C)Cc2ccc(F)cc2)c([N+](=O)[O-])c1`, the z-score (at 20 µM, stronger effect = lower value) is -0.244 (inactive); the z-score under setting [1] was found to be -0.235; the z-score under setting [2] is -0.22; the z-score under setting [3] was -0.284.

For the compound `O=C(Nc1ccn(Cc2ccccc2)n1)c1n[nH]c([N+](=O)[O-])c1Cl`, the z-score reads like this: (at 20 µM, stronger effect = lower value) 1.15 (inactive); under setting [1], -1.23; under setting [2], -0.194; under setting [3], 0.757.

For the compound `C/C(N)=C(/C#N)C(=O)COC(=O)c1cc(-c2cccc(Br)c2)nc2ccccc12`, the z-score (at 20 µM, stronger effect = lower value) is 0.554 (inactive); the z-score under setting [1] worked out at -0.985; the z-score under setting [2] was -0.242; the z-score under setting [3] was 0.468.

In the case of `Cc1cc(NC(=O)CSc2nc3cc(Cl)ccc3c(=O)n2Cc2ccco2)no1`, the z-score (at 20 µM, stronger effect = lower value) was 2.31 (inactive); the z-score under setting [1] turned out to be -1.55; the z-score under setting [2] is -0.306; the z-score under setting [3] is 1.39.

As to `COCC1CCCN(Cc2nc(-c3ccc4c(c3)OCO4)no2)C1` (configuration not stated), the z-score was 0.118 (inactive) (at 20 µM, stronger effect = lower value); 0.19 under setting [1]; -0.27 under setting [2]; 0.224 under setting [3].

The values above are taken from PubChem BioAssay AID1381 (University of Pittsburgh Molecular Library Screening Center, 2008).
